Measured values of several laboratories.
Lines come from different studies, so protocols differ.
Target: Wee1-like protein kinase (WEE1, Homo sapiens, UniProt P30291)

| Compound | test | conditions | remaining binding |
| --- | --- | --- | --- |
| COc1ccnn2ncc(-c3ccnc(N(C)C)n3)c12 | binding | 1 µM | 100% |
| O=C(c1ccc(Nc2nccc(-c3cc4ccccc4s3)n2)cc1)N1CCC(N2CCCC2)CC1 | binding, competition with immobilised ligand | 1 µM | 83% |
| N[C@@H]1CCN(c2nccc(-c3cnn4ncccc34)n2)C1 | binding | 1 µM | 100% |
| Cc1c[nH]c2nccc(Oc3c(F)cc(Nc4cc(Cl)nc(N)n4)cc3F)c12 | cell-free assay, competition with immobilised ligand | 0.1 µM | 100% |
| O=C(Nc1c[nH]nc1C(=O)NC1CCNCC1)c1cc(F)cc(F)c1 | binding, competition with immobilised ligand | 1 µM | 100% |
| O=C(NCCCN1CCOCC1)c1ccc(Nc2ncc(Cl)c(-c3ccc(Cl)s3)n2)cc1 | binding, competition with immobilised ligand | 1 µM | 15% |
| CN(C)c1nccc(-c2cnn3ncccc23)n1 | binding | 1 µM | 80% |
| CCC(=O)N[C@H]1CC[C@@H](C(=O)N(C)c2ccc(-c3nc4ccccc4o3)cc2)C1 | cell-free assay, competition with immobilised ligand | 1 µM | 100% |
| O=C(c1ccc(Nc2ncc(Cl)c(-c3cc4ccccc4s3)n2)cc1)N1CCC(N2CCCC2)CC1 | binding, competition with immobilised ligand | 1 µM | 11% |
| c1cncc(-c2cccc(Nc3nccc(NC4CCCCC4)n3)c2)c1 | binding, competition with immobilised ligand | 10 µM | 90% |
| CN(C)c1nccc(-c2cnc3ncccn23)n1 | binding | 1 µM | 100% |
| CN1CCN(c2cnc3c(C4CCN(C(=O)c5ccc(OC(F)(F)F)cc5N)CC4)ncnc3c2)CC1 | cell-free assay, competition with immobilised ligand | 1 µM | 96% |
| FC(F)(F)Oc1cccc(-c2cnc3ccc(-c4ccncc4)nn23)c1 | binding, competition with immobilised ligand | 5 µM | 90% |
| CCN1CCN(Cc2ccc(C(=O)Nc3ccc(C)c(Oc4ccc5c(c4)CC(=O)N5)c3)cc2C(F)(F)F)CC1 | binding, competition with immobilised ligand | 1 µM | 100% |
| CO[C@@H](C)c1c(Nc2ccc([C@@H](N(C)C(=O)C3CCS(=O)(=O)CC3)C(F)(F)F)cc2)cnc2cc(Cl)nn12 | cell-free assay, competition with immobilised ligand | 1 µM | 92% |
| C[C@H]1CCN(c2nccc(-c3cnn4ncccc34)n2)C1 | binding | 1 µM | 100% |
| Cn1nc(C(=O)NCc2ccc(C(=O)O)cc2)cc1-c1ccc2[nH]ccc2c1 | cell-free assay, competition with immobilised ligand | 0.1 µM | 100% |
| COc1ncc2cc3ccccc3nc2c1C#N | cell-free assay, competition with immobilised ligand | 5 µM | 98% |
| CC1CCCN1c1nccc(-c2cnn3ncccc23)n1 (stereo not shown) | binding | 1 µM | 100% |
| FC(F)(F)c1ccc2c(c1)nc(-c1cccnc1)n2C1CC1 | cell-free assay, competition with immobilised ligand | 1 µM | 93% |
| COc1cnc(Nc2cccc(S(N)(=O)=O)c2)nc1N1CCN(c2ccccc2)C(=O)C1 | binding, competition with immobilised ligand | 1 µM | 98% |
| CN(C)c1ncc(F)c(-c2cnn3ncccc23)n1 | binding | 1 µM | 100% |
